From ChEMBL document CHEMBL1124794, “Synthesis, chemistry, and antineoplastic activity of alpha-halopyridinium salts: potential pyridone prodrugs of acylated vinylogous carbinolamine tumor inhibitors” (J Med Chem, 1990)
Values joined by “and” are separate entries in the source; they are usually repeats but may differ in a detail not shown here. Equal values may be shown once.

Assays:
[1] = Effect of pH on carbamate hydrolysis in 0.05 M buffer concentration at the pH 2.0, 25 degree C.; assay type: ADME
In short: (§1)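 Bis-carbamate in acetonitrile–water (1:1; buffer added to a 0.5 mg/mL acetonitrile solution), 0.05 M buffer, ionic strength 0.136 (KCl), 25 ± 0.1 °C. Buffers: phosphate pH 2.0; citrate pH 3.0–3.5; succinate pH 4.0; acetate pH 5.0; phosphate pH 6.0–8.0; borate pH 9.0; carbonate pH 10.0. HPLC bis-carbamate peak-area loss, ln(area0/areat) vs time slope = kobs. Duplicates averaged.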

L1210 [2] = assay: In vivo activity against murine L1210 tumor system at the dose of 36 mg/kg, activity expressed as %T/C.; assay type: functional, Mus musculus
In short: (§2)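 L1210 lymphocytic leukemia: ascitic fluid with ca. 10^6 cells injected ip into CD2F1 mice. Dosing started 24 h after inoculation and was repeated daily for five doses in total, from solutions or suspensions made fresh each day. Toxicity day survivors were scored on day 5. Body weight difference is day 5 minus day 1. %T/C is based on median survival time versus controls.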

[3] = Half life at the buffer concentration of 0.01 M.; assay type: ADME
In short: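 Bis-carbamate in acetonitrile–water (1:1), 25 ± 0.1 °C. Citrate buffer at pH 3.0 or phosphate buffer at pH 7.4, at 0.01, 0.025 or 0.05 M, ionic strength 0.136 (KCl). Kinetics followed by HPLC as the decrease in bis-carbamate peak area. The regression slope of ln(area0/areat) vs time gave pseudo-first-order kobs. Duplicates averaged.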

L1210 [4] = assay: In vivo activity against murine L1210 tumor system at the dose of 36 mg/kg, activity expressed as KE; assay type: functional, Mus musculus; in short: as §2
L1210 [5] = assay: In vivo activity against murine L1210 tumor system at the dose of 60 mg/kg, activity expressed as body weight difference; T-C; assay type: functional, Mus musculus; in short: as §2
P388 [6] = assay: In vivo activity against P388 Lymphocytic Leukemia in CD2F1 mice at the dose of 100 mg/kg, activity expressed as KE; assay type: functional, Mus musculus
[7] = In vivo activity against murine M5076 tumor system at the dose of 60 mg/kg, activity expressed as %T/C.; assay type: functional, Mus musculus
[8] = In vivo activity against murine M5076 tumor system at the dose of 100 mg/kg, activity expressed as body weight difference; T-C; assay type: functional, Mus musculus
In short: (§3)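 M5076: ascitic fluid with ca. 10^6 cells inoculated ip into CD2F1 mice. Dosing started 24 h after inoculation and was then given every 4 days for four doses in total, from solutions or suspensions made fresh each day. Toxicity day survivors were scored on day 5. Body weight difference is day 14 minus day 1. %T/C is based on median survival time versus controls.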

[9] = Effect of pH on carbamate hydrolysis in 0.05 M buffer concentration at the pH 3.0, 25 degree C.; assay type: ADME; in short: as §1
[10] = In vivo activity against murine M5076 tumor system at the dose of 60 mg/kg, activity expressed as body weight difference; T-C; assay type: functional, Mus musculus
L1210 [11] = assay: In vivo activity against murine L1210 tumor system at the dose of 166.7 mg/kg, activity expressed as body weight difference; T-C; assay type: functional, Mus musculus; in short: as §2
[12] = Effect of pH on carbamate hydrolysis in 0.05 M buffer concentration at the pH 5.0, 25 degree C.; assay type: ADME; in short: as §1
P388 [13] = assay: In vivo activity against P388 Lymphocytic Leukemia in CD2F1 mice at the dose of 12.5 mg/kg, activity expressed as body weight difference; T-C; assay type: functional, Mus musculus
In short: (§4)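 CD2F1 mice were inoculated with ascitic fluid holding ca. 10^6 P388 cells. Drug was given daily from 24 h after inoculation, from solutions or suspensions made fresh each day, some as a saline suspension. TDS is survivors/initial animals on day 5. BWD is body weight on day 5 minus day 1. %T/C compares median survival of treated and control mice.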

P388 [14] = assay: In vivo activity against P388 Lymphocytic Leukemia in CD2F1 mice at the dose of 200 mg/kg, activity expressed as body weight difference; T-C; assay type: functional, Mus musculus; in short: as §4
[15] = Effect of pH on carbamate hydrolysis in 0.05 M buffer concentration at the pH 8.0, 25 degree C.; assay type: ADME; in short: as §1
[16] = In vivo activity against murine M5076 tumor system at the dose of 36 mg/kg, activity expressed as KE; assay type: functional, Mus musculus; in short: as §3
[17] = In vivo activity against murine M5076 tumor system at the dose of 60 mg/kg, activity expressed as KE; assay type: functional, Mus musculus
[18] = Half life at the concentration of 0.05 M.; assay type: ADME
[19] = In vivo activity against murine M5076 tumor system at the dose of 50 mg/kg, activity expressed as TDS; 10/10; assay type: functional, Mus musculus
MX1 [20] = assay: In vivo activity against murine MX-1 tumor system at the dose of 150 mg/kg, activity expressed as TDS; 0/6; assay type: functional, Mus musculus
[21] = Half life at the ionic strength 0.50 M NaCl; assay type: ADME
In short: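 Pyridinium salt in 0.02 M phosphate buffer, pH 7.4, 25 °C, with NaCl varied 0.10–1.0 M. Loss of the pyridinium chromophore's UV absorbance maximum (conversion to pyridone) followed over time. Pseudo-first-order kobs and half-life derived from that decay.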

[22] = Effect of phosphate buffer on the hydrolysis of alpha Fluoropyridinium Moity at the concentration of 0.10M, pH 6.5, 25 degree C; assay type: ADME
In short: (§5)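 α-Fluoropyridinium hydrolysis to pyridone in phosphate buffer at 0.02, 0.05 or 0.10 M, pH 6.5 or 8.0, ionic strength […] °C. Pyridinium UV absorbance maximum followed with time to give pseudo-first-order kobs and half-life.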

P388 [23] = assay: In vivo activity against P388 Lymphocytic Leukemia in CD2F1 mice at the dose of 25 mg/kg, activity expressed as body weight difference; assay type: functional, Mus musculus; in short: as §4
[24] = Effect of pH on the hydrolysis of pyridinium Moity in 0.05 M buffer concentration at the pH 6.5; assay type: ADME
In short: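 Pyridinium salt in 0.05 M phosphate buffer, pH 6.0–8.0 (set by pH meter), ionic strength 0.25 M, 25 °C. Decrease in the pyridinium UV absorbance maximum followed over time to give pseudo-first-order kobs and half-life.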

[25] = In vivo activity against murine M5076 tumor system at the dose of 25 mg/kg, activity expressed as KE; assay type: functional, Mus musculus; in short: as §3
[26] = Effect of phosphate buffer on the hydrolysis of alpha Fluoropyridinium Moity at the concentration of 0.05M, pH 6.5, 25 degree C; assay type: ADME; in short: as §5
L1210 [27] = assay: In vivo activity against murine L1210 tumor system at the dose of mg/kg, activity expressed as KE; assay type: functional, Mus musculus; in short: as §2
L1210 [28] = assay: In vivo activity against murine L1210 tumor system at the dose of 50 mg/kg, activity expressed as TDS; 5/6; assay type: functional, Mus musculus; in short: as §2
[29] = In vivo activity against murine M5076 tumor system at the dose of 25 mg/kg, activity expressed as %T/C.; assay type: functional, Mus musculus; in short: as §3
L1210 [30] = assay: In vivo activity against murine L1210 tumor system at the dose of 50 mg/kg, activity expressed as body weight difference; assay type: functional, Mus musculus; in short: as §2
[31] = Half life at the buffer concentration of 0.02 M.; assay type: ADME; in short: as §5
L1210 [32] = assay: In vivo activity against murine L1210 tumor system at the dose of 100 mg/kg, activity expressed as TDS; 0/6; assay type: functional, Mus musculus; in short: as §2
MX1 [33] = assay: In vivo activity against murine MX-1 tumor system at the dose of 37.5 mg/kg, activity expressed as body weight difference.; assay type: functional, Mus musculus

In the case of `CC(C)NC(=O)OCc1c(COC(=O)NC(C)C)c(-c2ccn(C)c(=O)c2)n2c1CCC2`, the K obs [1] is reported as 0.33 min⁻¹, the T/C (L1210 [2]) is reported as 135% and the T1/2 [3] is reported as 19.86 min and 52.31 min. It also gave a KE (L1210 [4]) of -0.86, a BWD (L1210 [5]) of -3.2 g and a KE (P388 [6]) of 0.69. The T/C [7] was 114%, the BWD [8] was -1.3 g and the K obs [9] was 0.0304 min⁻¹. It also gave a BWD [10] of 0.9 g, a BWD (L1210 [11]) of -3.8 g and a K obs [12] of 0.0139 min⁻¹. For the same compound, the BWD (P388 [13]) was -0.1 g, the BWD (P388 [14]) was -1.4 g and the K obs [15] was 0.0128 min⁻¹. For the same compound, the KE [16] was -1.69, the KE [17] was -1.79 and the half-life [18] was 22.8 min.
For `CC(C)NC(=O)OCc1c(COC(=O)NC(C)C)c(-c2cc[n+](C)c(F)c2)n2c1CCC2.[I-]`, the TDS [19] was 10, the TDS (MX1 [20]) was 0 and the half-life [21] was 63.2 min. For the same compound, the K obs [22] was 0.0138 min⁻¹, the BWD (P388 [23]) was -1 g and the K obs [24] was 0.0153 min⁻¹. The KE [25] was -1.98, the K obs [26] was 0.0072 min⁻¹ and the KE (L1210 [27]) was -2.08. It also gave a TDS (L1210 [28]) of 5, a T/C [29] of 104% and a BWD (L1210 [30]) of -0.8 g. It also gave a half-life [31] of 52.5 min, a TDS (L1210 [32]) of 0 and a BWD (MX1 [33]) of 0.3 g.
